# Autophagy HCS – autophagy modulators in MEF cells, primary screen, imaging, high-content, MEF GFP-LC3; 190,000 tested, 0.98% active; calls only at 10 µM (by protocol); MEF GFP-LC3 puncta imaging; test concentration mostly 10 µM;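 active = percentage of spot-positive cells more than 3 SD above its plate mean, without a fluorescence outlier flag or 80% toxicity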;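 also: spot-positive cell cutoff set from DMSO-treated cells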
# bCat nuc transl – modulators of beta-catenin nuclear translocation, primary screen, imaging, HeLa cells, immunofluorescence, high-content. nuclear translocation activity, % at 5 µM. 190,000 tested, 0.3% active. AID 1665, 2009;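 active = nuclear translocation activity above 50% at 5 µM, with a well cell count of 50 or more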;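 also: per-cell ratio of nuclear to cytoplasmic median beta-catenin stain intensity; plate controls were DMSO negative control for no effect and GSK-3 inhibitor IX positive control for full effect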
#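 Test system: human HeLa cells, native beta-catenin. Compound dosing: 5 µM primary single dose, 0.1% DMSO, 0.02–20 µM confirmation series. Incubation: compound exposure 24 h at 37°C. Detection: beta-catenin immunostaining with DAPI counterstain, 20x imaging, 6 fields/well. Read-out basis: Nuclear/cytoplasmic beta-catenin signal ratio, % activation.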
# ABCB1 block – ABCB1 efflux pump inhibitors, primary screen, cell-based, multiplex, flow cytometry, ABCG2 counter-screen; 190,000 tested, 0.067% active; inhibition, % at 6.6 µM; AID 1326, 2008; ATP-dependent translocase ABCB1 (Homo sapiens), P08183; CCRF-Adr cells, JC-1 efflux; in the data active = inhibition above about 40%;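 also: 0% = vehicle and 100% = reference inhibitor; higher value means more JC-1 retained so stronger ABCB1 efflux block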
# Target sequence (P08183 whole entry, looked up): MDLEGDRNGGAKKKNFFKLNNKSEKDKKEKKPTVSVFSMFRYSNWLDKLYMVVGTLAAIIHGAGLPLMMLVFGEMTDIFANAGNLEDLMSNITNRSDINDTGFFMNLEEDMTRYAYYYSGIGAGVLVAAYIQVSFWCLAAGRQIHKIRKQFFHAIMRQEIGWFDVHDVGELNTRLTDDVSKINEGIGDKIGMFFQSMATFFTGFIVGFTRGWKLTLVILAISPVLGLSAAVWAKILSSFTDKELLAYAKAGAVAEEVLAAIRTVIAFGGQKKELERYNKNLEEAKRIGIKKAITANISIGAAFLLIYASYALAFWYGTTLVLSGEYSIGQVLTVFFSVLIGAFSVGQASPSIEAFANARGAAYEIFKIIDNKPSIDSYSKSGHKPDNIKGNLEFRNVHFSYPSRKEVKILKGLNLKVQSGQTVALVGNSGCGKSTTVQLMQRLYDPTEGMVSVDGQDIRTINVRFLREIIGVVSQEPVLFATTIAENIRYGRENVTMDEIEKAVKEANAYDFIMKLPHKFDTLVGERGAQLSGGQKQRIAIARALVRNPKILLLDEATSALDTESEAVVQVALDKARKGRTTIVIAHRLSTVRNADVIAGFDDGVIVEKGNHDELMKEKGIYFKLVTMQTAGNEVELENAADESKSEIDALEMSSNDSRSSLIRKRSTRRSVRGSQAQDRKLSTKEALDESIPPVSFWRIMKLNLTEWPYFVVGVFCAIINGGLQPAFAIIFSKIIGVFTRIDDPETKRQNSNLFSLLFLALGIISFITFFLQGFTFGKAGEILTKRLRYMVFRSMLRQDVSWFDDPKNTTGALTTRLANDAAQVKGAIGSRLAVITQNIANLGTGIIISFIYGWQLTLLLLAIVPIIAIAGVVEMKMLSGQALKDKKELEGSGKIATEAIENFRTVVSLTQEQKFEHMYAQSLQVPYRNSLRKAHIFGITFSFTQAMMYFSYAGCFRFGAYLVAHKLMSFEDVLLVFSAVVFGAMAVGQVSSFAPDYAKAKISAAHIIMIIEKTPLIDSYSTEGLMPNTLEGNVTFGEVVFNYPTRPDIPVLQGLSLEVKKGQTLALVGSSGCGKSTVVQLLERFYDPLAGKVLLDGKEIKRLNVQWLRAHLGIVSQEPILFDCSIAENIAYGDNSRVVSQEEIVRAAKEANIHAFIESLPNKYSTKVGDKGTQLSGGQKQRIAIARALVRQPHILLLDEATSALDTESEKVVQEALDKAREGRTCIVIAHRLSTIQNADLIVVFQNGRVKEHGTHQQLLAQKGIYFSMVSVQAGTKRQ
# MT stabilizer – microtubule stabilizers in HeLa cells, primary screen, imaging, high-content imaging; % tubulin-high responders, % at 10 µM; AID 2205, 2009; HeLa tubulin immunostaining HCS, 24 h; share of cells brighter than vehicle mean+2SD; 200,000 tested, 0.83% active;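 active = plate Z-score above 3 for both tubulin-high and condensed-nucleus cell shares, with cell loss under 80%, at 10 µM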;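 also: anti alpha tubulin signal scored within the nucleus-defined area of each cell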
# ABCG2 block – ABCG2 efflux pump inhibitors, primary screen, multiplex with ABCB1, IgMXP3 cells, flow cytometry; JC-1 efflux; 190,000 tested, 0.1% active; AID 1325, 2008; inhibition, % at 6.6 µM; Broad substrate specificity ATP-binding cassette transporter ABCG2 (Homo sapiens), Q9UNQ0;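 active = inhibition above 80%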;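 also: 0% = DMSO and 100% = nicardipine control wells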
#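 Measure – % inhibition of efflux relative to nicardipine and DMSO · Test system – ABCG2 IgMXP3 and barcoded ABCB1 CCRF-Adr cell mix · Control set – nicardipine as high control, DMSO as low control · Compound – one concentration, 6.6 µM final · Signal – flow cytometry of retained JC-1 fluorescence · Timing – 10 min exposure at 25 °C with rotation, no wash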
# Arbovirus inh – antivirals against arbovirus infection, primary screen, cell-based, full library, 10K replicate subset | arbovirus infection cell-based antiviral screen | inhibition, % at 10 µM | 200,000 tested, 0.37% active | AID 1251, 2008; in the data active = inhibition above about 30%
# Starred values were filed as active, the others as inactive; i = inactive; . = not tested or not shown; + = active, no number. Rows were chosen to be rich in hits. Some 2.1% of all compounds tested hit in one or more screens of this group.
SMILES,Autophagy HCS,bCat nuc transl,ABCB1 block,MT stabilizer,ABCG2 block,Arbovirus inh
CC(=O)C1=C(C)NC(SCC(=O)c2ccc(C)cc2)=C(C#N)C1c1ccco1 (stereo not given),+,5,2,3,4,-11
CCCCn1c(SCC(=O)NCc2ccco2)nc2c(sc3ccccc32)c1=O,i,.,6,2,26,5
CC1=NN2C(=N)/C(=C\c3ccc(SCc4ccccc4)o3)C(=O)N=C2S1,i,.,0,4,1,35*
Cc1cc(C(=O)CSc2nncs2)c(C)n1Cc1ccco1,i,-1,0,3,2,-16
CC(C)/C=C1\CC/C(=C\c2cccnc2)C1=O,i,0,0,4,-1,-30
Cc1cc(C(F)(F)F)n(-c2nc(C(=O)N/N=C/c3ccc(F)cc3)cs2)n1,i,.,0,49*,4,-13
O=C(CN1CCN(Cc2ccccc2)CC1)N/N=C/c1cccs1,.,1,.,.,.,.
COC(=O)c1ccc(C2C(C#N)=C(C)NC3=C2C(=O)CC(C)(C)C3)cc1 (stereo not given),i,3,1,3,2,6
COc1ccc(-c2cc(C(F)(F)F)c(C#N)c(SCC(=O)Nc3ccccc3C#N)n2)cc1,+,-1,0,6,0,0
CCn1cc(-c2ccnc3cc(C(=O)O)nn23)c(C)n1,i,-3,0,3,-3,0
CCOC(=O)N1CCN(C(=O)c2ccccc2-c2ccccc2)CC1,i,50,0,32*,0,-23
CCOC(=O)C1=C(C)Nc2sc(C(=O)c3ccc(F)cc3)c(N)c2C1c1ccc(C(=O)OC)cc1 (stereo not given),i,3,0,3,-1,-4
Cc1ccccc1NCC(=O)N/N=C/C(Br)=C/c1ccccc1,i,4,1,26*,3,-18
N#CC(C(=O)NCc1ccccc1)c1nc2ccccc2nc1N1CCCC1 (stereo not given),+,-1,1,3,6,-16
O=C(CSc1ncn(-c2ccccc2)n1)Nc1nc2ccccc2s1,i,2,0,1,1,40*
CC(=O)Nc1ccccc1NC(=O)CN(C)S(=O)(=O)c1ccc(C)cc1,i,.,1,2,0,0
CCOc1ccc(N2C(=O)CC(Sc3nc(-c4cccs4)cc(C(F)(F)F)c3C#N)C2=O)cc1 (stereo not given),i,.,0,3,0,19
COc1cccc(OCc2nc3ncc(Br)cc3[nH]2)c1,i,1,0,36*,8,-28
CCCCC1=NN(C(=O)c2ccco2)C(O)(C(F)(F)F)C1 (stereo not given),i,13,0,15*,5,-8
CN(C)c1ccc(-c2nn3c(-c4ccc(Cl)cc4Cl)nnc3s2)cc1,i,53*,1,30*,9,-17
O=C(CCl)Nc1cc(-c2ccccc2)nn1-c1ccccc1,+,-6,1,6,16,-22
CC1(C)CC(N(Cc2ccc(F)cc2)C(=O)c2ccc(F)cc2)CCO1 (stereo not given),.,1,.,.,.,.
O=C(c1cc2cc([N+](=O)[O-])ccc2oc1=O)N1CCN(c2ncccn2)CC1,+,.,0,1,0,-3
N#Cc1cc2ccccc2nc1SCC(=O)Nc1ccccc1N1CCOCC1,+,-1,2,11,6,-8
COc1nc(-c2cccs2)cc(-c2ccc(C)cc2)c1C#N,i,-2,1,42*,5,-17
SMILES,Autophagy HCS,bCat nuc transl,ABCB1 block,MT stabilizer,ABCG2 block,Arbovirus inh
O=C(Nc1ccc(-c2csc(-c3ccccc3)n2)cc1)c1ccccc1Cl,i,0,0,17*,1,-8
Cc1cccc(C2c3[nH]c4ccccc4c3CCN2Cc2cccn2-c2ncccn2)c1 (stereo not given),i,0,0,6,0,-8
CCCCCCNC(=O)C(C#N)c1nc2ccccc2nc1N1CCOCC1 (stereo not given),i,-4,1,3,8,1
COc1ccc(/C=N/NC(=O)c2cccnc2)cc1CSc1nc2ccccc2s1,i,153*,0,13,-5,1
COC(=O)/C=C/c1sc2nc(C)cc(C)c2c1N=CN(C)C,i,-2,1,2,3,45*
COc1ccc(N(C(=O)c2ccco2)S(=O)(=O)c2cccs2)cc1,i,-3,-2,3,1,-2
CCOc1ccccc1CN(Cc1ccco1)S(=O)(=O)c1ccc(-n2cnnn2)c(OC)c1,i,-1,3,41*,4,-9
N=c1n(CCN2CCCC2)c2ccccc2n1CC(O)c1ccc(Cl)c(Cl)c1 (stereo not given),+,19,0,6,0,-35
Cc1ccc([N+](=O)[O-])cc1S(=O)(=O)Nc1ccc(C(=O)N(C)C)cc1,+,4,1,2,2,-3
COc1ccc(OCCOC(=O)c2[nH]c(C)c(C(C)=O)c2C)cc1,i,-5,2,2,17,14
O=c1oc2ccccc2cc1-c1csc(Nc2nc3c(F)cccc3s2)n1,+,1,-1,3,-1,-11
COc1cc(C2C(C#N)=C(N)OC3=C2C(=O)CC(C)(C)C3)c([N+](=O)[O-])cc1OC (stereo not given),i,0,0,2,1,8
CC(=O)NCC1=C(NC(C)=O)C2CC1C(C)(C)C2C (stereo not given),i,2,1,3,2,31*
Cc1ccc(C(=O)CSc2nn3c(=O)c(C(C)(C)C)nnc3s2)cc1,i,-5,0,4,1,1
O=C(CN1CCN(c2ccc(O)cc2)CC1)Nc1cc([N+](=O)[O-])ccc1Cl,+,-1,0,5,30,-4
COc1ccc(CNCCNC(=O)c2cccs2)cc1OC,i,-4,1,2,4,3
CCn1c(C)cc2c(c1=O)C(c1ccncc1)C(C#N)=C(N)O2 (stereo not given),i,0,1,3,33,-1
CCNC(=S)N1CCN(S(=O)(=O)c2cccc(C(F)(F)F)c2)CC1,i,-1,0,1,0,5
CCOC(=O)N1CCN(C(=O)c2ccc(OCC)cc2)CC1,i,0,0,4,-2,2
